Data as given in ChEMBL document CHEMBL3286351, “Antibacterial evaluation of structurally amphipathic, membrane active small cationic peptidomimetics: synthesized by incorporating 3-amino benzoic acid as peptidomimetic element” (Eur J Med Chem, 2014).
≈ marks a conversion by molar mass, not a printed value. Calls of active or inactive are those of the source. The calls are words filed in the database; no cut-off is given here. Where a SMILES comes first, the peptide text is derived from it. [ ]: non-standard residue; d: D form. 3Abz = Nc1cccc(C(=O)O)c1; Orn = NCCC[CH](N)C(=O)O

Tests used:
[1] = system: Staphylococcus epidermidis; assay: Antibacterial activity against methicillin-resistant Staphylococcus epidermidis ATCC 51625 assessed as growth inhibition after 18 hrs by CLSI microdilution broth assay; type: functional; conditions: ATCC 51625, 18 h
Method in brief: (§1)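 Modified CLSI broth microdilution in Mueller-Hinton broth. Wells held 90 µL of about 2 × 10^5 CFU/mL inoculum plus 10 µL of serially diluted peptidomimetic, range 0.7-100 µg/mL. Plates were incubated overnight with agitation at 37 °C and absorbance read at 600 nm after 18 h. Controls: inoculum without compound, and uninoculated broth. Run in triplicate.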

[2] = Induction of hemolysis in human RBC assessed as hemoglobin release after 1 hr by microtiter plate reader analysis; type: cell-based, Erythrocyte; conditions: for HC10: erythrocyte, 1 h; for HC50 at 1 h: red blood cells
Method in brief: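 Freshly isolated human RBCs washed three times in PBS (35 mM phosphate, 150 mM NaCl, pH 7.2) and used as a 4% (v/v) suspension. Mixed 1:1 with twofold serial dilutions of compound, incubated 1 h at 37 °C without agitation, then centrifuged. Supernatant A540 read. PBS defined 0% and 1% Triton X-100 defined 100% lysis; HC50 and HC10 derived.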

[3] = Selectivity ratio of HC50 for hemolysis in human RBC to MIC for Staphylococcus aureus
HaCaT [4] = assay: Cytotoxicity against human HaCaT cells assessed as decrease in cell viability after 24 hrs by MTT assay; type: cell-based
Method in brief: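 HaCaT keratinocytes grown as a monolayer in DMEM with 10% FBS and penicillin/streptomycin, 37 °C, 5% CO2. Seeded 24 h, then exposed to compound for 24 h. MTT (5 mg/mL stock in PBS) added for 4 h; formazan dissolved in isopropanol and read at 570 nm. Growth inhibition calculated relative to medium-only controls. Two independent experiments in triplicate.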

HaCaT [5] = assay: Cytotoxicity against human HaCaT cells at 100 to 500 ug/ml after 24 hrs by LDH release assay; type: cell-based
Method in brief: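 HaCaT cells (DMEM with 10% FBS, 37 °C, 5% CO2) seeded for 24 h, then treated with varying concentrations for 24 h. LDH measured at 490 nm in both supernatant and trypsinized cell lysate with a non-radioactive kit. % release = supernatant/(supernatant + lysate) × 100. Two independent experiments in triplicate.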

[6] = (§2) Stability in human plasma assessed as compound degradation after 24 hrs by RP-HPLC analysis; type: ADME, cell-free; conditions: read-out: Drug degradation
Method in brief: (§3)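 Compound (1 mg/mL stock in water; 50 µL) added to 1 mL fresh heparinized human plasma and held at 37 °C. Samples taken at 30 min, 1, 2, 6, 12 and 24 h. Proteins precipitated with 95% ethanol, cooled at 4 °C for 15 min and centrifuged at 18,000 g. Supernatant analyzed by RP-HPLC with UV detection at 280 nm.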

[7] = Stability in human plasma assessed as compound degradation after 30 mins by RP-HPLC analysis; type: ADME, cell-free; conditions: read-out: Drug degradation; method in brief: as §3
Plasma [8] = assay: Stability in human plasma assessed as compound degradation after 12 hrs by RP-HPLC analysis; type: ADME, cell-free; method in brief: as §3
trypsin = assay: Proteolytic stability assessed as trypsin (unknown origin)-mediated compound degradation by measuring compound remaining after 4 days by RP-HPLC analysis; type: ADME; conditions: human, trypsin; read-out: Stability
Method in brief: (§4)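 Compound at 1 mg/mL in 0.1 M NH4HCO3 (pH 8.2) combined with trypsin or α-chymotrypsin solution (1 mg enzyme per 50 mL of the same buffer) at 37 °C. Aliquots taken over time and quenched with 10% formic acid. Remaining compound quantified by C18 RP-HPLC. An enzyme-free control was run for each test.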

alpha chymotrypsin = assay: Proteolytic stability assessed as alpha chymotrypsin (unknown origin)-mediated compound degradation by measuring compound remaining after 4 days by RP-HPLC analysis; type: ADME; conditions: human, read-out: Stability; method in brief: as §4
[9] = Retention time of the compound by HPLC analysis; type: physicochemical
Method in brief: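 Analytical RP-HPLC on a C18 column (5 µm, 4.6 × 250 mm) at room temperature. Run a linear gradient of 0.5-60% acetonitrile containing 0.05% TFA against water containing 0.05% TFA at 0.5 mL/min.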

Escherichia coli [10] = assay: Antibacterial activity against Escherichia coli MTCC 723 assessed as growth inhibition after 18 hrs by CLSI microdilution broth assay; type: functional; conditions: MTCC 723, 18 h
Pseudomonas aeruginosa = assay: Antibacterial activity against Pseudomonas aeruginosa MTCC 2295 assessed as growth inhibition after 18 hrs by CLSI microdilution broth assay; type: functional; conditions: MTCC 2295, 18 h
Staphylococcus aureus [11] = assay: Antibacterial activity against Staphylococcus aureus MTCC 3160 assessed as growth inhibition after 18 hrs by CLSI microdilution broth assay; type: functional; conditions: MTCC 3160, 18 h
Bacillus subtilis = assay: Antibacterial activity against Bacillus subtilis MTCC 2763 assessed as growth inhibition after 18 hrs by CLSI microdilution broth assay; type: functional; conditions: MTCC 2763, 18 h
Staphylococcus aureus [12] = assay: Antibacterial activity against methicillin-resistant Staphylococcus aureus ATCC BAA-1720 assessed as growth inhibition after 18 hrs by CLSI microdilution broth assay; type: functional; conditions: ATCC BAA-1720, 18 h; method in brief: as §1
Staphylococcus aureus [13] = assay: Bactericidal activity against Staphylococcus aureus MTCC 3160 assessed as number of bacteria at 4 times MIC measured within 30 mins by time kill assay (reference value: 10^6 CFU/ml); type: functional
Method in brief: (§5)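 Time-kill assay. […] Aliquots taken at fixed intervals were serially diluted and plated on Mueller-Hinton agar. CFU were counted after 24 h at 37 °C. Two independent experiments, each in triplicate.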

Escherichia coli [14] = assay: Bactericidal activity against Escherichia coli MTCC 723 assessed as number of bacteria at 4 times MIC measured within 30 mins by time kill assay (reference value: 10^6 CFU/ml); type: functional; method in brief: as §5
Lipid bilayer [15] = assay: Membrane permeabilization in bacterial membrane model consisting large unilamellar vesicle of dipalmitoylphosphatidylcholine:dipalmitoylphosphatidylglycerol at ratio of 7:3 assessed as calcein release at 15 ug/ml after 20 mins by fluorescence assay; type: cell membranes
Method in brief: (§6)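 LUVs of DPPC:DPPG 7:3 (w/w) loaded with 70 mM calcein (150 mM NaCl, 0.1 mM EDTA, pH 7.4). Made by freeze-thaw and extrusion through 100 nm filters; free dye removed on Sephadex G-50; diameter 110-130 nm. Diluted to 40 µM lipid and exposed to 5-15 µg/mL compound. Fluorescence read at ex 490/em 520 nm each minute for 20 min, then every 10 min. Triton X-100 defined 100% release.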

Lipid bilayer [16] = assay: Membrane permeabilization in bacterial membrane model consisting large unilamellar vesicle of dipalmitoylphosphatidylcholine:dipalmitoylphosphatidylglycerol at ratio of 7:3 assessed as calcein release at 5 ug/ml after 50 mins by fluorescence assay; type: cell membranes; method in brief: as §6
Lipid bilayer [17] = assay: Membrane permeabilization in bacterial membrane model consisting large unilamellar vesicle of dipalmitoylphosphatidylcholine:dipalmitoylphosphatidylglycerol at ratio of 7:3 assessed as calcein release after 5 mins by fluorescence assay; type: cell membranes; method in brief: as §6
[18] = Membrane permeabilization in mammalian membrane model consisting large unilamellar vesicle of dipalmitoylphosphatidylcholine:cholesterol at ratio of 10:1 assessed as calcein release at 15 ug/ml after 5 mins by fluorescence assay; type: cell membranes
Method in brief: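 LUVs of DPPC/cholesterol 10:1 (w/w) loaded with calcein, extruded through 100 nm filters, and cleared of free dye on Sephadex G-50. Diluted to 40 µM lipid in calcein-free buffer (150 mM NaCl, 0.1 mM EDTA). Calcein release read at ex 490/em 520 nm, normalized to Triton X-100 lysis.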

Escherichia coli [19] = assay: Induction of membrane damage in Escherichia coli at 4 times MIC after 2 hrs by DAPI/propidium iodide staining based fluorescence microscopy; type: functional, organism-based
Method in brief: (§7)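 Stained with PI (5 µg/mL) for 15 min in the dark at 0 °C, washed, then DAPI (10 µg/mL) for 15 min in the dark at 0 °C. Untreated cells processed identically as controls. Imaged by fluorescence microscopy with a 60× oil objective.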

Staphylococcus aureus [20] = assay: Induction of membrane damage in Staphylococcus aureus at 4 times MIC after 2 hrs by DAPI/propidium iodide staining based fluorescence microscopy; type: functional, organism-based; method in brief: as §7
Staphylococcus aureus [21] = assay: Antibacterial activity against Staphylococcus aureus MTCC 3160 assessed as growth inhibition treated for 16 days by two-fold dilution assay; type: functional, organism-based
Staphylococcus aureus [22] = assay: Antibacterial activity against methicillin-resistant Staphylococcus aureus ATCC BAA-1720 assessed as growth inhibition treated for 16 days by two-fold dilution assay; type: functional, organism-based
Method in brief: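 Serial-passage resistance study. Start from the initial MIC by broth microdilution, then expose cells to doubling dilutions in triplicate wells. After each 18 h incubation, pool the wells with the highest concentration still showing visible growth and re-inoculate at about 2 × 10^6 CFU/mL.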

Plasma [23] = assay: Stability in human plasma assessed as compound degradation after 1 hr by RP-HPLC analysis; type: ADME, cell-free; method in brief: as §3
[24] = Stability in human plasma assessed as compound degradation after 2 hrs by RP-HPLC analysis; type: ADME, cell-free; conditions: read-out: Drug degradation; method in brief: as §3
Plasma [25] = assay: as §2; type: ADME, cell-free; conditions: 24 h; method in brief: as §3
[26] = Proteolytic stability assessed as trypsin (unknown origin)-mediated compound degradation after 36 hrs by RP-HPLC analysis; type: ADME; conditions: human; method in brief: as §4
[27] = Proteolytic stability assessed as alpha chymotrypsin (unknown origin)-mediated compound degradation after 24 hrs by RP-HPLC analysis; type: ADME; conditions: human; method in brief: as §4

| SMILES | MIC [1] | HC10 [2] | HC50 at 1 h [2] | Selectivity ratio [3] | Activity (HaCaT [4]) | Activity (HaCaT [5]) | metabolised at 0.5 h [7] | remaining at 96 h (trypsin) | remaining at 96 h (alpha chymotrypsin) | Retention_time [9] | MIC (Escherichia coli [10]) | MIC (Pseudomonas aeruginosa) | MIC (Staphylococcus aureus [11]) | MIC (Bacillus subtilis) | MIC (Staphylococcus aureus [12]) | Stability (Plasma [25]) | other results |
| --- | --- | --- | --- | --- | --- | --- | --- | --- | --- | --- | --- | --- | --- | --- | --- | --- | --- |
| N=C(N)NCCCC(NC(=O)C(Cc1c[nH]c2ccccc12)NC(=O)C(Cc1c[nH]c2ccccc12)NC(=O)C(CCCNC(=N)N)NC(=O)C(N)Cc1c[nH]c2ccccc12)C(N)=O (configuration not stated) (H-WRWWR-NH2; configuration not given here) | 20 µg/mL (≈ 22.5 µM) | 60 µg/mL | 200 µg/mL | 13.3 | Dose-dependent effect | Toxic | 5.31% | 21% | 44% | 30.604 min | 40 µg/mL (≈ 45 µM) | 70 µg/mL (≈ 78.8 µM) | 15 µg/mL (≈ 16.9 µM) | 50 µg/mL (≈ 56.3 µM) | 17.5 µg/mL (≈ 19.7 µM) |  | metabolised at 24 h [6]: 18%; Stability (Plasma [8]): Stable |
| N=C(N)NCCCC(NC(=O)C(Cc1c[nH]c2ccccc12)NC(=O)c1cccc(NC(=O)C(Cc2c[nH]c3ccccc23)NC(=O)C(CCCNC(=N)N)NC(=O)C(N)Cc2c[nH]c3ccccc23)c1)C(N)=O (configuration not stated) (H-WRW[3Abz]WR-NH2; configuration not given here) | 5 µg/mL (≈ 4.96 µM) | 80 µg/mL | 310 µg/mL | 62 | Dose-dependent effect | Toxic |  | 65% | 70% | 27.34 min | 7.5 µg/mL (≈ 7.45 µM) | 12.5 µg/mL (≈ 12.4 µM) | 5 µg/mL (≈ 4.96 µM) | 20 µg/mL (≈ 19.9 µM) | 5.5 µg/mL (≈ 5.46 µM) | Stable | CFU/ml (Staphylococcus aureus [13]): 1000; CFU/ml (Escherichia coli [14]): 1000; Activity (Lipid bilayer [15]): 47%; Activity (Lipid bilayer [16]): 19%; Activity (Lipid bilayer [17]): Dose-dependent effect; Activity [18]: inactive; Activity (Escherichia coli [19]): Active; Activity (Staphylococcus aureus [20]): Active; inhibition (Staphylococcus aureus [21]): Active; inhibition (Staphylococcus aureus [22]): Active; Stability (Plasma [23]): Stable; metabolised at 2 h [24]: 6.58%; Stability [26]: Stable; Stability [27]: Stable |
| NCCCC(NC(=O)C(Cc1c[nH]c2ccccc12)NC(=O)C(Cc1c[nH]c2ccccc12)NC(=O)C(CCCN)NC(=O)C(N)Cc1c[nH]c2ccccc12)C(N)=O (configuration not stated) (H-W[Orn]WW[Orn]-NH2; configuration not given here) | 70 µg/mL (≈ 87.1 µM) | 65 µg/mL | 225 µg/mL | 4.5 | Dose-dependent effect | Toxic | 4.72% | 82% | 44% | 28.309 min | 70 µg/mL (≈ 87.1 µM) | 150 µg/mL (≈ 187 µM) | 50 µg/mL (≈ 62.2 µM) | 120 µg/mL (≈ 149 µM) | 50 µg/mL (≈ 62.2 µM) | Stable |  |
| NCCCC(N)C(=O)NC(CCCN)C(=O)NC(Cc1c[nH]c2ccccc12)C(=O)Nc1cccc(C(=O)NC(Cc2c[nH]c3ccccc23)C(=O)NC(CCCN)C(N)=O)c1 (configuration not stated) (H-[Orn][Orn]W[3Abz]W[Orn]-NH2; configuration not given here) | 12.5 µg/mL (≈ 14.7 µM) | 120 µg/mL | 450 µg/mL | 60 |  |  |  |  |  | 24.231 min | 40 µg/mL (≈ 47 µM) | 50 µg/mL (≈ 58.8 µM) | 7.5 µg/mL (≈ 8.81 µM) | 40 µg/mL (≈ 47 µM) | 10.2 µg/mL (≈ 12 µM) |  |  |
